Measured values from different studies.
Each line is one published result; the experiments were not run side by side.
Target: Cyclin-dependent kinase 8 (CDK8, Homo sapiens, UniProt P49336)

N[C@@H]1CCN(c2nccc(-c3cnn4ncccc34)n2)C1 — remaining binding (binding; 1 µM): 100%
CN(C)c1ncnc(-c2ccc3nc(Nc4cc(CN5CCN(C(=O)CC(F)(F)F)CC5)ccn4)[nH]c3c2)c1Cl — remaining binding (cell-free assay, competition with immobilised ligand; 1 µM): 90%
O=C(NCCCN1CCOCC1)c1ccc(Nc2ncc(Cl)c(-c3ccc(Cl)s3)n2)cc1 — remaining binding (binding, competition with immobilised ligand; 1 µM): 100%
O=C(Nc1c[nH]nc1C(=O)NC1CCNCC1)c1cc(F)cc(F)c1 — remaining binding (binding, competition with immobilised ligand; 1 µM): 97%
FC(F)(F)Oc1cccc(-c2cnc3ccc(-c4ccncc4)nn23)c1 — remaining binding (cell-free assay, competition with immobilised ligand; 5 µM): 12%
CNC(=O)[C@@H]1CC[C@@H](n2c(-c3ccc4cnccc4c3)nc3ccc(C(=O)NCc4cccc(C(N)=O)c4)cc32)C1 — remaining binding (binding, competition with immobilised ligand; 1 µM): 100%
O=C(NS(=O)(=O)c1ccc(NCC2CCOCC2)c([N+](=O)[O-])c1)c1ccc(N2CCN(Cc3ccc(C(F)(F)F)cc3-c3ccc(Cl)cc3)CC2)cc1Oc1cnc2[nH]ccc2c1 — remaining binding (cell-free assay, competition with immobilised ligand; 1 µM): 100%
c1cncc(-c2cccc(Nc3nccc(NC4CCCCC4)n3)c2)c1 — remaining binding (binding, competition with immobilised ligand; 10 µM): 66%
C[C@H]1CCN(c2nccc(-c3cnn4ncccc34)n2)C1 — remaining binding (binding; 1 µM): 100%
Cc1cc(NC(=O)c2cccc(S(F)(F)(F)(F)F)c2)cc(-n2ccn3nc(-c4cccnc4)cc23)c1 — remaining binding (cell-free assay, competition with immobilised ligand; 1 µM): 86.2%
CN(CCCC(F)(F)F)c1nccc(-c2cnn3ncccc23)n1 — remaining binding (binding; 1 µM): 100%
O=C(NCCCN1CCOCC1)c1ccc(Nc2nccc(-c3cc4ccccc4s3)n2)cc1 — remaining binding (binding, competition with immobilised ligand; 1 µM): 79%
Cc1cnn2ncc(-c3ccnc(N(C)C)n3)c2c1 — remaining binding (binding; 1 µM): 93%
COc1ccc2c(O[C@@H]3C[C@H]4C(=O)N[C@]5(C(=O)O)CC5/C=C\CCCCC[C@H](NC(=O)OC5CCCC5)C(=O)N4C3)cc(-c3csc(NC(=O)C(C)C)n3)nc2c1C (some centres unmarked) — remaining binding (cell-free assay, competition with immobilised ligand; 1 µM): 68%
CN(C)c1nccc(-c2cnn3ncccc23)n1 — remaining binding (binding; 1 µM): 100%
C[C@@]1(Cc2ccc(C#N)cc2)C(=O)N(c2cc(Cl)cc(Cl)c2)c2ncc(C(=O)NC3(c4nc(C5CCC5)no4)CC3)n21 — remaining binding (cell-free assay, competition with immobilised ligand; 1 µM): 100%
CN(C)c1ncc(F)c(-c2cnn3ncccc23)n1 — remaining binding (binding; 1 µM): 87%
CO[C@@H](C)c1c(Nc2ccc([C@H](N(C)C(=O)C3CCS(=O)(=O)CC3)C(F)(F)F)cc2)cnc2cc(Cl)nn12 — remaining binding (binding, competition with immobilised ligand; 1 µM): 39%
O=C(c1ccc(Nc2ncc(Cl)c(-c3cc4ccccc4s3)n2)cc1)N1CCC(N2CCCC2)CC1 — remaining binding (binding, competition with immobilised ligand; 1 µM): 100%
COc1ncc2cc3ccccc3nc2c1C#N — remaining binding (cell-free assay, competition with immobilised ligand; 5 µM): 100%
